What is called inhibition is the drop in the measured response relative to a control, in per cent.

Each structure is given as a SMILES string. Several values for one entry are separate records, joined by “and”; a condition that tells them apart may be missing. Equal entries are not always repeated. The whole screen tested about 360,000 compounds, of which about 5,400 (1.5%) were called active. What follows is part of a selection rich in actives, with near analogues and random picks from the rest. A number with no mark means an inactive call.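 Rule for the calls: active = inhibition above a per-plate cutoff, the mean inhibition of test compounds on that plate plus 3 SD (cut at about 49% in these data); inactive = the rest.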

Trace amine-associated receptor 1 (Homo sapiens), sequence (Q96RJ0 whole entry, looked up): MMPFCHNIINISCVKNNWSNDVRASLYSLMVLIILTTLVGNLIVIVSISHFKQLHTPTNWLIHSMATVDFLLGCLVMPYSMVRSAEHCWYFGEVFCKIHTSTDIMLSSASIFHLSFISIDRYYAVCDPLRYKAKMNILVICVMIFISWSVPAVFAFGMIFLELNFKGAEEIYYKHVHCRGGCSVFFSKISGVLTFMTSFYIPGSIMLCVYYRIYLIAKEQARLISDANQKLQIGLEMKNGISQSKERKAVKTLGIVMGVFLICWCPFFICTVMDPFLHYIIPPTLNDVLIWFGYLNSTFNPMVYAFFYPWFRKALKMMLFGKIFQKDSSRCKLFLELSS

This assay addresses Trace amine-associated receptor 1 (Homo sapiens) (UniProt Q96RJ0). Kind of assay: blockers of beta-PEA-driven TAAR1 calcium signal – Fluo-8 calcium fluorescence, CHO RD-HGA16 cells, primary screen (AID 624466).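 Note: 0% = DMSO plus EC80 beta-PEA response and 100% = DMSO alone without agonist.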 The conditions noted are these: CHO RD-HGA16 TAAR1, Fluo-8 calcium fluorescence, antagonist; at 3 µM; hits give high values. The essentials:
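Test system: CHO RD-HGA16 cells bearing hTAAR1 | Reagent: β-PEA, EC80 | Compound dosing: 3 µM, single point | Schedule: Dye loading 75 min at 37 °C, then 30 min room temperature | Signal: Calcium fluorescence with Fluo-8 | Evaluation: Percent inhibition of PEA-evoked calcium signal, max/basal emission ratio | Control set: DMSO-only wells and EC80 β-PEA-stimulated wells | Repeats: Singlicate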
Regarding `CCOc1ccc(Nc2nc(Cl)nc(N3CCN(c4ccc(OC)cc4)CC3)n2)cc1`, the inhibition is 56.5% (active). The figure for `CCN(CC(=O)Nc1ccc(NC(C)=O)cc1)C(=O)CSC(=S)N1CCCC1` is 14.2%; for `O=C(Nc1ccc2ccccc2c1)/C(=C\c1ccc2c(c1)OCO2)NC(=O)c1ccco1` it is 12.7%. The figure for `CC(C)CNc1cccc2c1S(=O)(=O)N[C@H](C)CO2` is 9.62%. The same measure for `CCOc1ccccc1CN1CCN(C2CCC2)CC1CCO` (stereo unspecified): 6.95%; for `c1ccc(C(=NNc2nc3ccccc3s2)c2ccccn2)cc1`: 53.9% (active); for `O=C(O)c1ccc(S(=O)(=O)c2ccccc2)s1`: 7.73%.

On to `O=C(CN(c1ccc2c(c1)OCCO2)S(=O)(=O)c1ccccc1)Nc1ccc2c(c1)OCO2`, for which the inhibition was 54% (active). For the molecule `COC(=O)[C@]12CCCCC=C1N(Cc1cccc3ccccc13)C(=O)[C@H](CC(=O)N1CCOCC1)C2`, the inhibition was 34.8%. The figure for `O=C(Nc1ccccc1)c1ccc2nsnc2c1` is -3.37%. The figure for `CCCOc1ccc(F)cc1-c1cc(C(=O)Nc2ccc(F)cc2)[nH]n1` is 15.5%.

Consider `O=C(NCCc1ccccc1)C1CC1`, for which the inhibition was 1.61%.

`COc1ccc(CCn2c(NN=C3CCCC3)nc3c2c(=O)[nH]c(=O)n3C)cc1`: the inhibition is -23.8%. The figure for `CC(=O)OCCN(CCCn1c(-c2ccncc2)nc2ccccc21)c1nc(-c2ccc(C)cc2)cs1` is 53.5% (active). The figure for `O=C(c1ccc2ccccc2n1)N1CCN(c2ccccc2Cl)CC1` is 20.4%; for `CCOc1ccc(-n2cnc3c(=O)[nH]c(N)nc32)cc1` it is 0.45%. The figure for `CC1CCCN(C(C(=O)Nc2ccc(C(C)C)cc2)c2ccc3c(c2)OCO3)C1` (stereo unspecified) is -12.3%; for `NS(=O)(=O)c1cccc(NC(=O)COC(=O)c2cc([N+](=O)[O-])ccc2N2CCCC2)c1` it is 7.66%.

Take `O=C(O)c1ccccc1-c1ccccc1C(=O)Nc1nccs1`: the inhibition was -18.3%. The figure for `COc1cc(/C=N/NC(=S)Nc2cccnc2)cc(OC)c1O` is -25%. The same measure for `COc1cccc(OCc2cc(/C=N/NC(=O)c3nc(Cl)c(Cl)c(N)c3Cl)ccc2OC)c1`: -5%; for `O=C(N/N=C/c1ccccn1)c1cccc(NC(=O)c2ccc(Cl)cc2)c1`: 56.6% (active). In the case of `CC1CCCN(c2cccc3c2S(=O)(=O)N(Cc2ccc(F)cc2)[C@@H](C)[C@H](c2ccccc2)O3)C1` (stereo partly specified), the inhibition is -13.7%. The same measure for `COc1ccc(CCNC(=O)c2ccccc2-c2ccccc2C(=O)O)cc1OC`: -6.06%; for `CSc1ccccc1C(=O)NCc1ccccc1`: 3.42%. Regarding `CCc1cccc2c3c([nH]c12)C(CC)(CC(=O)O)OCC3` (stereo unspecified), the inhibition was -11.8%.

For `O=C(O)CC/C(=N\NC(=O)c1ccc(F)cc1)c1ccc(Br)cc1`, the inhibition is 3.38%. The figure for `COc1ccc(CCNC(=O)C2CCCN(S(=O)(=O)c3ccc(OC)cc3)C2)cc1` (stereo unspecified) is 5.88%.

For the molecule `CC1(C(=O)Nc2cccnc2)Cc2c(-c3ccccc3)ccnc2O1` (stereo unspecified), the inhibition is -9.98%. The figure for `Cc1cccc(C(=O)Nc2ccc(Oc3cnccn3)cc2)c1` is -6.75%.

For `COc1ccc(Nc2ncc(F)c(N3CCOCC3)n2)cc1`, the inhibition was 7.62%.

As to `COC(=O)C1=C(C)N(Cc2cccc(C(F)(F)F)c2)C(=NCc2ccccc2)NC1c1ccc(Cl)cc1` (stereo unspecified), the inhibition is 46%.

`CCC(=O)N1Cc2cc(C(=O)NCc3cccc(F)c3)nc(-c3cccc(C4=CCCC4)c3)c2[C@H]1CCO`: the inhibition was -2.34%. `Cc1cccc(OCC(O)Cn2c(=N)n(CCN3CCOCC3)c3ccccc32)c1` (stereo unspecified): the inhibition is -7.65%.

In the case of `Cc1ccc(C)c(-c2nnc(NC(=O)CS(=O)(=O)c3ccccc3)o2)c1`, the inhibition was -13.2%.

Regarding `COc1ccc(Sc2ccc(NC(=O)c3cccc(Cl)c3)cc2C#N)cc1`, the inhibition was 48.8% (active). The same measure for `COc1ccc(-c2cc(C(=O)N(C)CC(=O)Nc3ccccc3Cl)c3ccccc3n2)cc1OC`: 73.2% (active); for `C[C@H](O)[C@@H]1C(=O)N2CCc3c([nH]c4c(-c5ccc6c(c5)OCO6)cccc34)[C@@H]2C[C@@H]1N(C)C(=O)c1ccco1`: 60.8% (active); for `C/C(=N\Nc1nc(Nc2ccccc2)nc(N2CCOCC2)n1)c1cccs1`: 9.62%.

As to `COc1ccc2[nH]c3c(c2c1)CCN1C(=O)C(CC(=O)NCCc2ccccn2)C[C@H](C(=O)N2CCOCC2)[C@@]31C` (stereo partly specified), the inhibition was 3.09%. The same measure for `O=C(C(=O)N1CCC(CNC(=O)c2cccnc2Cl)CC1)c1cccs1`: -12.2%; for `O=C1C(Cl)=C(Oc2ccccc2)C(=O)c2ccccc21`: 50.9% (active); for `COc1ccc(C(C(=O)NCc2ccccc2)n2c(=O)c(-c3ccccc3)nc3ccccc32)cc1` (stereo unspecified): -24.7%.

Regarding `Cc1ccccc1C(=O)N[C@H](C(=O)N1CCC[C@H]1C(=O)NCc1ccccc1)C(C)C`, the inhibition is 14.4%. On to `CN[C@H]1C[C@H]2c3[nH]c4c(-c5ccccc5)cccc4c3CCN2C(=O)[C@H]1[C@H](C)O`, for which the inhibition is 15.3%. Consider `CCO/C([O-])=N/c1c[n+](N2CCOCC2)no1`, for which the inhibition was -14.5% and -7.68%.

The values above are taken from PubChem BioAssay AID624466 (The Scripps Research Institute Molecular Screening Center, 2012).
